Measured values published in ChEMBL document CHEMBL4665637, “Inhibition of diverse opportunistic viruses by structurally optimized retrograde trafficking inhibitors” (Bioorg Med Chem, 2019).
Activity calls are given as the source filed them. The rule behind the calls is not given here.

Columns and labels:
Human betaherpesvirus 5 [1] = experiment: Antiviral activity against HCMV infected in human ARPE-19 cells at 7.5 uM measured after 3 days post infection; assay type: functional, cell-based
How it was run: (§1)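 ARPE-19 cells infected with GFP-expressing HCMV and treated with compound at 7.5 µM. Images taken 3 and 6 days post infection, and area of infection calculated from GFP signal. Average of 3 distinct experiments.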

[2] = Cytotoxicity in mouse BALB/3T3 clone A31 cells assessed as cell viability at 10 uM incubated for 96 hrs by CellTiter-Glo Luminescent assay; assay type: cell-based; details: balb/3t3 clone a31, 96 h
How it was run: (§2)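 Cells in 96-well plates exposed to DMSO or compound at 100 nM or 10 µM for 96 h. Medium then replaced with fresh medium. XTT read as absorbance after 2 h at 37°C with activating reagent; CellTiter-Glo (ATP) read as luminescence. Average of three independent experiments.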

Human betaherpesvirus 5 [3] = experiment: Antiviral activity against HCMV infected in human ARPE-19 cells at 7.5 uM measured after 6 days post infection; assay type: functional, cell-based; how it was run: as §1
Vero [4] = experiment: Cytotoxicity in African green monkey VERO cells assessed as cell viability at 100 nM incubated for 96 hrs by XTT Assay; assay type: cell-based; details: chlorocebus sabaeus, 0.1 µM; how it was run: as §2
Vero [5] = experiment: Cytotoxicity in African green monkey VERO cells assessed as cell viability at 100 nM incubated for 96 hrs by CellTiter-Glo Luminescent assay; assay type: cell-based; details: chlorocebus sabaeus, 0.1 µM; how it was run: as §2
BALB/3T3 clone A31 [6] = experiment: Antiviral activity against mouse polyomavirus A2 strain infected in BALB.3T3 clone A31 cells assessed as viral RNA at 100 nM to 10 uM measured after 24 hpi by RT-PCR analysis; assay type: functional, cell-based; details: Murine polyomavirus, dose microM 0.1-10
How it was run: (§3)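 A31 cells in 10% FBS DMEM infected with MuPyV A2 at MOI 1 for 1.5 h at 37°C. Cells washed twice, then exposed to compound (100 nM, 1.0 µM or 10 µM) for 24 h. Total RNA extracted and 2 µg converted to cDNA. LT mRNA measured by qPCR, normalized to TBP and to untreated cells. Two independent experiments, n=4 per condition, mean ± SD, 2-way ANOVA.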

NHDF [7] = experiment: Cytotoxicity in human NHDF cells assessed as cell viability at 10 uM incubated for 96 hrs by CellTiter-Glo Luminescent assay; assay type: cell-based; how it was run: as §2
Vero [8] = experiment: Cytotoxicity in African green monkey VERO cells assessed as cell viability at 10 uM incubated for 96 hrs by CellTiter-Glo Luminescent assay; assay type: cell-based; details: chlorocebus sabaeus, dose […]; how it was run: as §2
ARPE-19 [9] = experiment: Cytotoxicity in human ARPE-19 cells assessed as cell viability at 10 uM incubated for 96 hrs by CellTiter-Glo Luminescent assay; assay type: cell-based; details: arpe-19, 96 h; how it was run: as §2
Vero [10] = experiment: Cytotoxicity in African green monkey VERO cells assessed as cell viability at 10 uM incubated for 96 hrs by XTT Assay; assay type: cell-based; details: chlorocebus sabaeus; how it was run: as §2
ARPE-19 [11] = experiment: Cytotoxicity in human ARPE-19 cells assessed as cell viability at 100 nM incubated for 96 hrs by CellTiter-Glo Luminescent assay; assay type: cell-based; details: arpe-19, 96 h, 0.1 µM; how it was run: as §2
ARPE-19 [12] = experiment: Cytotoxicity in human ARPE-19 cells assessed as cell viability at 100 nM incubated for 96 hrs by XTT Assay; assay type: cell-based; details: arpe-19, 96 h, 0.1 µM; how it was run: as §2
ARPE-19 [13] = experiment: Cytotoxicity in human ARPE-19 cells assessed as cell viability at 10 uM incubated for 96 hrs by XTT Assay; assay type: cell-based; details: arpe-19, 96 h; how it was run: as §2
[14] = Cytotoxicity in mouse BALB/3T3 clone A31 cells assessed as cell viability at 100 nM incubated for 96 hrs by XTT Assay; assay type: cell-based; details: balb/3t3 clone a31, 96 h, 0.1 µM; how it was run: as §2
NHDF [15] = experiment: Cytotoxicity in human NHDF cells assessed as cell viability at 100 nM incubated for 96 hrs by CellTiter-Glo Luminescent assay; assay type: cell-based; details: 0.1 µM; how it was run: as §2
Human betaherpesvirus 5 [16] = experiment: Antiviral activity against HCMV TB40/E infected in human NHDF cells assessed as reduction in infectious virus titer compound added 2 hpi and measured after 96 hpi by inverted microscopic analysis; details: Human betaherpesvirus 5, TB40/E
[17] = Cytotoxicity in mouse BALB/3T3 clone A31 cells assessed as cell viability at 10 uM incubated for 96 hrs by XTT Assay; assay type: cell-based; details: balb/3t3 clone a31, 96 h; how it was run: as §2
[18] = Cytotoxicity in mouse BALB/3T3 clone A31 cells assessed as cell viability at 100 nM incubated for 96 hrs by CellTiter-Glo Luminescent assay; assay type: cell-based; details: balb/3t3 clone a31, 96 h, 0.1 µM; how it was run: as §2
NHDF [19] = experiment: Cytotoxicity in human NHDF cells assessed as cell viability at 100 nM incubated for 96 hrs by XTT Assay; assay type: cell-based; details: 0.1 µM; how it was run: as §2
Human betaherpesvirus 5 [20] = experiment: Antiviral activity against HCMV TB40/E infected in human assessed as reduction in infectious virus titer at 10 uM compound added 2 hpi and measured after 96 hpi by inverted microscopic analysis
NHDF [21] = experiment: Inhibition of retrograde transport in NHDF cells assessed as displacement of STX5 from golgi apparatus at 10 uM by immunofluorescence analysis; assay type: functional, cell-based; details: Homo sapiens
How it was run: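 HDFs exposed to 10 µM compound or DMSO vehicle, fixed in 2% paraformaldehyde for 15 min at room temperature. Blocked in PBS with 10% human serum, 0.5% Tween-20 and 5% glycine, permeabilized with 0.1% Triton X-100. Stained for STX5 and for the Golgi marker p115, DAPI mounting, imaged by confocal microscopy.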

NHDF [22] = experiment: Cytotoxicity in human NHDF cells assessed as cell viability at 10 uM incubated for 96 hrs by XTT Assay; assay type: cell-based; how it was run: as §2
BALB/3T3 clone A31 [23] = experiment: Antiviral activity against mouse polyomavirus A2 strain infected in BALB.3T3 clone A31 cells assessed as viral RNA at 1 to 10 uM measured after 24 hpi by RT-PCR analysis; assay type: functional, cell-based; details: Murine polyomavirus; how it was run: as §3
BALB/3T3 clone A31 [24] = experiment: Antiviral activity against mouse polyomavirus A2 strain infected in BALB.3T3 clone A31 cells assessed as viral RNA at 100 nM measured after 24 hpi by RT-PCR analysis; assay type: functional, cell-based; details: Murine polyomavirus; how it was run: as §3

SMILES | Activity (Human betaherpesvirus 5 [1]) | Activity [2] | Activity (Human betaherpesvirus 5 [3]) | Activity (Vero [4]) | Activity (Vero [5]) | Activity (NHDF [7]) | Activity (Vero [8]) | Activity (ARPE-19 [9]) | Activity (Vero [10]) | Activity (ARPE-19 [11]) | Activity (ARPE-19 [12]) | Activity (ARPE-19 [13]) | Activity [14] | Activity (NHDF [15]) | IC50 (Human betaherpesvirus 5 [16]) [nM] | Activity [17] | Activity [18] | Activity (NHDF [19]) | Activity (Human betaherpesvirus 5 [20]) | STX5 displacement from Golgi (active/inactive call) (NHDF [21]) | also measured
Cc1nc(-c2ccc(C3N(C)c4ccc([N+](=O)[O-])cc4C(=O)N3c3ccccc3)s2)cs1 (stereo not drawn) | Active | Toxic | Active | Non-Toxic | Non-Toxic | Toxic | Toxic | Toxic | Toxic | Non-Toxic | Non-Toxic | Toxic | Non-Toxic | Non-Toxic | 21.3 | Toxic | Non-Toxic | Non-Toxic | Active | Active | Activity (BALB/3T3 clone A31 [6]): Active; Activity (NHDF [22]): Toxic
Cc1nc(-c2ccc(C3N(C)c4ccc(F)cc4C(=O)N3c3ccccc3)s2)cs1 (stereo not drawn) |  |  |  |  |  |  |  |  |  |  |  |  |  |  | 25 |  |  |  |  |  | 
Cc1nc(-c2ccc(C3N(C)c4ccc(C#N)cc4C(=O)N3c3ccccc3)s2)cs1 (stereo not drawn) | Active | Toxic | Active | Non-Toxic | Non-Toxic | Toxic | Toxic | Toxic |  | Non-Toxic | Non-Toxic |  | Non-Toxic | Non-Toxic | 34.1 |  | Non-Toxic | Non-Toxic | Active | Active | Activity (BALB/3T3 clone A31 [6]): Active
Cc1nc(-c2ccc(C3N(C)c4ccccc4C(=O)N3c3ccccc3)s2)cs1 (stereo not drawn) |  |  |  |  |  |  |  |  |  |  |  |  |  |  | 386 |  |  |  |  |  | 
Cc1nc(-c2ccc(C3Nc4ccc(C#N)cc4C(=O)N3c3ccccc3)s2)cs1 (stereo not drawn) | Active | Toxic | Active | Non-Toxic | Non-Toxic | Toxic | Toxic | Toxic | Toxic | Non-Toxic | Non-Toxic | Toxic | Non-Toxic | Non-Toxic | 96.3 | Toxic | Non-Toxic | Non-Toxic | Active | Active | Activity (BALB/3T3 clone A31 [23]): Active; Activity (BALB/3T3 clone A31 [24]): inactive; Activity (NHDF [22]): Toxic
Cc1nc(-c2ccc(C3Nc4ccc([N+](=O)[O-])cc4C(=O)N3c3ccccc3)s2)cs1 (stereo not drawn) | Active | Toxic | Active | Non-Toxic | Non-Toxic | Toxic | Toxic | Toxic | Toxic | Non-Toxic | Non-Toxic | Toxic | Non-Toxic | Non-Toxic | 90.5 | Toxic | Non-Toxic | Non-Toxic | Active | Active | Activity (BALB/3T3 clone A31 [23]): Active; Activity (BALB/3T3 clone A31 [24]): inactive; Activity (NHDF [22]): Toxic
